Most compounds without a hit are left out; they make up all but 3.7% or so of the library.
KCNK9 inh-1: blocks the human KCNK9 two-pore domain potassium channel; B-score at 10 µM; Q9NPC2; HEK293 KCNK9, FluxOR thallium flux fluorescence; stronger effect = lower value; 310,000 compounds, 1.2% hits; AID 488922;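 active = ratio B-score over 3 SD below the library mean, with starting fluorescence within 5 SD of its mean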;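 also: negative B-score means less thallium flux so channel inhibition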
KCNQ1 block: inhibitors of human KCNQ1 potassium channel; P51787; CHO-K1 KCNQ1, FluxOR thallium flux fluorescence; stronger effect = higher value; B-score at 10 µM; 310,000 compounds, 1.3% hits;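 active = compounds whose thallium flux B-score, printed positive for inhibition, exceeds three library SD while starting fluorescence stays within three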;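 also: channel opened by potassium depolarization with thallium stimulus after 20 min compound exposure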
Target sequence (P51787 whole entry, looked up): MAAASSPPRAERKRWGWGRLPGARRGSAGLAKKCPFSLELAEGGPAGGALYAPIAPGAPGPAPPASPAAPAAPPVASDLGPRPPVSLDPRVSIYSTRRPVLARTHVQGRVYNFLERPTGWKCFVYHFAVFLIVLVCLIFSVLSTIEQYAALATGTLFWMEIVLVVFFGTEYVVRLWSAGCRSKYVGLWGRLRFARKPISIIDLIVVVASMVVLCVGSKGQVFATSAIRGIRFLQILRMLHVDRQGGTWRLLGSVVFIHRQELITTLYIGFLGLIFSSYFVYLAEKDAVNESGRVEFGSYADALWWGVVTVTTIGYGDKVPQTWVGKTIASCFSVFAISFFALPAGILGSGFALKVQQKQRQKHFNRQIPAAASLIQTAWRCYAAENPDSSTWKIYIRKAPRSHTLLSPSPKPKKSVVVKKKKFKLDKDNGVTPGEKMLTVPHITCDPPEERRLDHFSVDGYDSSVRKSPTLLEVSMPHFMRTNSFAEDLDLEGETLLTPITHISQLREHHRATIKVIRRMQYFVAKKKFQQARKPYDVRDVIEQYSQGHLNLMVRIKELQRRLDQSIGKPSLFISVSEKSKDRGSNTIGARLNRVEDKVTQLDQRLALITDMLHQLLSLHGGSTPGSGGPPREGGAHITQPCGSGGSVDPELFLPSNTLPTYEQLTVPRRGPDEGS
KCNQ1 act: potentiates or activates the human KCNQ1 potassium channel | P51787 | CHO-K1 KCNQ1, thallium flux FluxOR fluorescence; stronger effect = higher value | B-score at 10 µM | 310,000 compounds, 0.35% hits;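 active = fluorescence ratio B-score, a plate-corrected score, at least three library SD, with initial intensity B-score within 5 SD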
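System: CHO-K1 cells stably expressing KCNQ1 / Medium: assay buffer for compound exposure, DMSO matched across wells / Reagent: thallium- and potassium-containing depolarizing buffer / Compound: one concentration, matched DMSO / Incubation: 20 min compound pretreatment at room temperature / Measured by: kinetic FluxOR fluorescence, 10 s baseline plus 110 s post-stimulus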
KCNK3 block: human KCNK3 channel inhibition, primary screen; CHO-KCNK3 thallium flux, FluxOR fluorescence; stronger effect = lower value; B-score at 10 µM; 340,000 compounds, 0.84% hits; AID 602410;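 active = B-score under library mean minus 4 SD, starting fluorescence ratio at most library mean plus 5 SD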;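 also: more negative B-score means stronger inhibition of thallium flux through KCNK3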
hERG rescue: hERG (human) protection from proarrhythmic block. AID 1511. Q12809. activation (rescue from dofetilide block), less the hit threshold, % at 10 µM. 310,000 compounds, 0.51% hits. CHO-hERG, FluxOR thallium flux, dofetilide IC70 present;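 active = activation above the mean of controls blocked by dofetilide plus 5 SD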;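 also: thallium influx through hERG after potassium depolarization seen as dye fluorescence rise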
Kir21 block: blocks the mouse Kir2.1 inward-rectifier potassium channel. P35561. B-score at 10 µM. AID 1672. 310,000 compounds, 0.85% hits. HEK293-Kir2.1, FluxOR thallium flux fluorescence; stronger effect = lower value;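 active = fluorescence ratio B-score at or below minus 3 SD of library scores, with starting-brightness B-score within 2 SD, cut at about -4.2 in these data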;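 also: channel flux triggered by added potassium and thallium sulfate stimulus; B-score of peak minus minimum fluorescence over baseline after thallium stimulus; more negative B-score means stronger Kir2.1 block with less thallium influx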
hERG inh: blocks human hERG, in counter-screen for Kir2.1 inhibitors. AID 2236. shares compounds with Kir21 block. 320 compounds, 20% hits. inhibition, % at 10 µM. hERG-expressing cells, thallium flux;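 also: host cells are CHO cells stably expressing hERG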
KCNK9 inh-2: human KCNK9 off-target activity of Kir2.1 blockers | AID 2329 | 320 compounds, 5% hits | shares compounds with Kir21 block | KCNK9-expressing cells, ion flux inhibition | inhibition, % at 10 µM
Kir2-1 patch inh: blocks mouse Kir2.1 current in automated electrophysiology; 320 compounds, 71% hits; inhibition, % at 25 µM; Kir2.1 cells, automated patch-clamp current inhibition; shares compounds with Kir21 block; AID 463252
Starred values were filed as active, the others as inactive; i = inactive; · = no result shown. Unless noted, no rule for the calls is given here.

SMILES | KCNK9 inh-1 | KCNQ1 block | KCNQ1 act | KCNK3 block | hERG rescue | Kir21 block | others
O=c1cccc2n1CC1CC2CN(Cc2c(F)cccc2Cl)C1 (stereo not drawn) | i | i | i | i | -6 | -0.73
CCc1cccc(CC)c1NC(=S)N1CC2CC(C1)c1cccc(=O)n1C2 (stereo not drawn) | i | i | i | i | -6 | 0.65
CC(NCc1ccc(Cl)cc1)C(O)c1ccccc1 (stereo not drawn) | i | i | i | i | -1 | -9*
c1ccc(-c2[nH]c(-c3ccccc3)[n+](CC3CO3)c2-c2ccccc2)cc1 (stereo not drawn) | i | i | i | i | -22 | -6.8*
COc1ccc(OC)c(NC(=O)N2C[C@H]3C[C@@H](C2)c2cccc(=O)n2C3)c1 | i | i | i | i | -7 | 0.41
CC(=O)c1cn(CCCOc2ccccc2)c2ccccc12 | i | i | i | i | -16 | -4.6*
CN1CCN(CC#CCOc2ccc(Cl)cc2)CC1 | i | i | i | i | 9.8* | -0.99
CN(C)CCOC(=O)c1cn(Cc2ccccc2)c2ccccc12 | i | i | i | i | -3 | -7* | hERG inh=53%*;KCNK9 inh-2=i;Kir2-1 patch inh=33%*
O=C(c1cc(F)ccc1F)C1CCCN(Cc2cc(Cl)ccc2O)C1 (stereo not drawn) | i | 6* | i | i | -8 | -1.5
O=[N+]([O-])c1ccc(N2CCNCC2)cc1NCc1ccco1 | i | i | i | i | -10 | -4.4*
CC(C)Oc1cccc(C(=O)C2CCCN(Cc3ccon3)C2)c1 (stereo not drawn) | i | i | i | i | -14 | 0.05
CCOC(=O)c1ccc(-[n+]2c(-c3ccccc3)cc(-c3ccccc3)cc2-c2ccccc2)cc1 | i | 12* | i | i | -41 | -11*
C[n+]1c(-c2ccccc2)cc(-c2ccc(O)cc2)cc1-c1ccccc1 | i | i | i | i | -23 | -0.46
CCCCn1c(=O)c(C(=O)NCCc2ccccc2)c(O)c2ccccc21 | i | 7* | i | i | -6 | 0.08
CCCC1(CC(C)C)C(=O)NC(=S)NC1=O | · | · | · | i | · | ·
Fc1ccc(CCNCc2ccc(Cl)c(Cl)c2)cc1 | i | i | i | i | -8 | -6.2*
O=C1NC(=O)C(=Cc2ccc(-c3ccccc3[N+](=O)[O-])o2)C(=O)N1 | i | i | i | i | 1 | 0.33
COC(=O)C1=C(c2c(C)noc2C)C[C@@H]2CC[C@H]1N2C(=O)NCCOc1ccc(OC)cc1 | · | · | · | i | · | ·
CCc1ccc(NP(=O)(Oc2ccccc2F)Oc2ccccc2F)cc1 | -7.4* | i | i | i | -10 | 1.4
O=P(Nc1cccc(Cl)c1)(Oc1ccccc1)Oc1ccccc1 | -7.6* | 6* | i | i | -49 | -0.01
CCCCCSc1cc(OC)c(CCN(C)C)cc1OC | i | i | i | i | -11 | -6.3* | hERG inh=57%*;KCNK9 inh-2=i;Kir2-1 patch inh=56%*
CCC(C)c1ccc(N2C(=O)NC(=O)/C(=C/c3cccn3CCOc3ccc(C)cc3)C2=O)cc1 (stereo not drawn) | i | 7* | i | i | -11 | -0.46
COc1ccc(C(CNC(=O)c2ccc3c(c2)CCC3)N(C)C)cc1 (stereo not drawn) | i | i | i | i | -6 | 0.52
Cc1ccc(-c2cc(-c3ccc(C)cc3)[n+](-c3ccc(C(=O)[O-])cc3)c(-c3ccc(C)cc3)c2)cc1 | i | 8* | i | i | -47 | -8.2*
CC(C)n1c(O)c(C2c3cc(Cl)ccc3Oc3[nH]c(=O)n(C(C)C)c(=O)c32)c(=O)[nH]c1=O (stereo not drawn) | i | i | i | i | -24 | -4.3*
SMILES | KCNK9 inh-1 | KCNQ1 block | KCNQ1 act | KCNK3 block | hERG rescue | Kir21 block | others
O=c1c2cc(Br)ccc2[nH]c(=S)n1-c1ccccc1 | i | i | i | i | 37* | 0.41
COc1ccc(CNCCc2c(C)[nH]c3ccc(OC(F)(F)F)cc23)c(OC)c1 | i | i | i | i | -20 | -6.9*
Nc1c(Br)cc([N+](=O)[O-])cc1[N+](=O)[O-] | · | · | · | i | · | ·
COC(=O)C1C2c3ccccc3OC1(C)N=c1s/c(=C/c3cn(C)nc3C)c(=O)n12 (stereo not drawn) | i | i | i | i | 0 | -0.02
Cc1ccc(NP(=O)(Oc2ccccc2F)Oc2ccccc2F)cc1 | i | 6* | i | i | -13 | -0.83
O=C(CCCN1CCC2(CC1)C(=O)NCN2c1ccccc1)c1ccc(F)cc1 | i | i | 23* | i | -15 | -0.38
O=C(CCN1CC2CCC(CC2)C1)c1cccs1 | · | · | · | i | · | ·
CC[C@@H]1C=CC=CC[C@H](C)[C@@H](O)[C@@H](C)C(=O)[C@H](C)[C@@H](O)[C@H](C)C(=O)[C@H](C)[C@@H](O)[C@H](C)C=CC(=O)O[C@H]2[C@@H](C)[C@@H](CC1)O[C@@]1(CC[C@@H](C)[C@@H](C[C@H](C)O)O1)[C@@H]2C | i | i | i | · | -8 | 0
Cc1ccc2c(c1)cc1c(=O)n(CC(=O)N3CCC4(CC3)OCCO4)nc(C)n12 | i | i | i | i | -4 | 0.02
COc1ccccc1CN1CCN(C(=O)COc2cccc(C)c2)CC1 | i | i | i | i | -6 | 0.75
Cc1ccc(CN2CCSc3ccc(C(=O)N4CCC5(CC4)OCCO5)cc32)cc1 | i | i | i | i | -10 | -0.73
Nc1ccc(CCN2CCCC2)cc1 | i | i | i | i | -2 | 0.76
COC(=O)C1=C(c2ccc(S(C)(=O)=O)cc2)C[C@@H]2CC[C@H]1N2C(=O)NC1CCCCC1 | i | i | i | i | 5.8* | 0.28
Fc1ccc(C(OCCN2CCCC2)c2ccc(Br)cc2)cc1 (stereo not drawn) | i | i | i | i | -18 | -8.4* | hERG inh=70%*;KCNK9 inh-2=i;Kir2-1 patch inh=i
Cc1cccc(CCNCc2cc3cccc(C)c3[nH]c2=O)c1 | i | i | i | i | -3 | -6.9* | hERG inh=i;KCNK9 inh-2=i;Kir2-1 patch inh=33%*

Source: PubChem (Johns Hopkins Ion Channel Center)
